Results from different studies.
Protocols differ between the studies behind these lines.
CDK13: Cyclin-dependent kinase 13 (CDK13, Homo sapiens, UniProt Q14004)
CDK13 with cyclin K: Cyclin-dependent kinase 13, with cyclin K (CDK13, Homo sapiens, UniProt Q14004)

`CN(C)c1nccc(-c2cnc3ncccn23)n1` has a remaining binding of 58% (CDK13; binding; 1 µM).
`COc1cc(Cl)c(C(=O)N[C@@H](CN[C@H]2CC[C@@H](N)CC2)Cc2ccc(C#N)cc2)cc1-c1ccc(CN[C@H](C)c2ccc(C)cc2)o1` has a remaining activity of 107% (CDK13 with cyclin K; enzyme activity, inhibitor; 1 µM).
For `C[C@H](NC(=O)c1cnc2n1[C@](C)(Cc1ccc(C#N)cc1)C(=O)N2c1cc(Cl)c(F)c(Cl)c1)C(=O)NC1(c2ccccn2)CC1`, the remaining binding was 100% (CDK13; cell-free assay, competition with immobilised ligand; 1 µM).
For `CN1CC(Oc2cnc(C#N)cc2-c2ccn3nc(NC(=O)C4CC4)cc3c2)C1`, the inhibition was 1% (CDK13 with cyclin K; enzyme activity, inhibitor; 1 µM).
For `Cc1ccc(C(=O)NCc2ccsc2)cc1C#Cc1cn(C(C)C)c2ncnc(N)c12`, the activity vs control was 85% (CDK13 with cyclin K; enzyme activity, inhibitor; 1 µM).
`Cc1ccc(C(=O)Nc2ccc(CN3CCN(C)CC3)c(C(F)(F)F)c2)cc1C#Cc1cnc2cccnn12` has a remaining activity of 6.4% (CDK13; enzyme activity, inhibitor; 23.5 nM).
For `CN([C@@H]1CCc2c(CC(=O)O)c3cc(S(C)(=O)=O)ccc3n2C1)S(=O)(=O)c1ccc(F)cc1`, the remaining binding was 86% (CDK13; cell-free assay, competition with immobilised ligand; 1 µM).
The remaining signal of `Nc1ncnc2occ(-c3ccc(NC(=O)Nc4cc(C(F)(F)F)ccc4F)cc3)c12` is reported as 0.1% (CDK13; cell-free assay, inhibitor; 20 µM).
